ChEMBL document CHEMBL1129286, “In vitro and in vivo studies of benzisoquinoline ligands for the brain synaptic vesicle monoamine transporter” (J Med Chem, 1996)

Legend:
[1] = molecular target: Synaptic vesicular amine transporter (Rattus norvegicus, UniProt Q01827); assay: In vitro inhibition of [3H]- Methoxytetrabenazine binding to rat brain vesicular monoamine transporter 2 (VMAT2)
Procedure, shortened: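 Autoradiographic competition on rat brain coronal sections (20, caudate-putamen level) on slides. Sections prewashed at 25 °C in sucrose buffer (300 mM sucrose, 50 mM Tris, 1 mM EDTA, pH 8.0), then incubated 3 h with 10 nM [3H]methoxytetrabenazine and test drug from 1 nM. Washed 3 × 3 min, dipped in 4 °C water, air-dried, film-exposed 2 weeks.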

Mus musculus [2] = assay: Competition of compound for the in vivo localization of [11C] Methoxytetrabenazine in mouse Striatum; %ID/g (%injected dose/g); assay type: functional, organism-based
Procedure, shortened: (§1)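 CD-1 mice anesthetized with diethyl ether, given by tail vein a mixture of [11C]methoxytetrabenazine (100-300 µCi) plus 10 mg/kg test compound in 10% ethanol in saline, then allowed to recover. Controls received radiotracer in saline with no competitor. Killed under ether at 15 min, regional brain radioactivity read as %ID/g; mean ± SD, unpaired Student's t-test versus controls.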

Mus musculus [3] = assay: Competition of compound for the in vivo localization of [11C] Methoxytetrabenazine in mouse Hyphalamus; %ID/g (%injected dose/g); assay type: functional, organism-based; procedure, shortened: as §1

Sequence of Synaptic vesicular amine transporter (Q01827 whole entry): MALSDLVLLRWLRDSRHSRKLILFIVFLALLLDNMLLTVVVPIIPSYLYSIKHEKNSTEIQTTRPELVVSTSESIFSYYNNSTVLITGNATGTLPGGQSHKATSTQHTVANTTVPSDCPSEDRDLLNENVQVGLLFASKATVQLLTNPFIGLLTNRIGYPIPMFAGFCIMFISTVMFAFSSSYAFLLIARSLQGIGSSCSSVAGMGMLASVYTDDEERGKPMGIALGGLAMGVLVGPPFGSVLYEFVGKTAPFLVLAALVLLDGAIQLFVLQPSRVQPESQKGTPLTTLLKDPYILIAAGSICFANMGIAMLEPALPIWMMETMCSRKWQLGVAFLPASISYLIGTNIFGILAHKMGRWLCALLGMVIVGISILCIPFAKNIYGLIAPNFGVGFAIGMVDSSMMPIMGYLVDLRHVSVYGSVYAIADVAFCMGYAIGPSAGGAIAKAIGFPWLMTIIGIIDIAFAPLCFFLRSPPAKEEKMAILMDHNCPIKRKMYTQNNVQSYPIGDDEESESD

SMILES | Ki [1] [nM] | ID/g (Mus musculus [2]) [%] | ID/g (Mus musculus [3]) [%]
COc1cc2c(cc1OC)[C@H]1C[C@](C)(O)[C@H](CC(C)C)CN1CC2 | 12 | 2.35 | 1.79
COc1cc2c(cc1OC)[C@H]1CC(=O)[C@H](CC(C)C)CN1CC2 | – | 2.26 | 1.71
COc1cc2c(cc1OC)[C@H]1C[C@@](O)(C(C)C)[C@H](CC(C)C)CN1CC2 | 136 | 6.21 | 3.06
COc1cc2c(cc1OC)[C@H]1C[C@@](C)(O)[C@H](CC(C)C)CN1CC2 | 2.6 | 2.09 | 1.96
CCC[C@]1(O)C[C@@H]2c3cc(OC)c(OC)cc3CCN2C[C@H]1CC(C)C | 84 | 4.26 | 1.96
COc1cc2c(cc1OC)[C@H]1C[C@@](O)(CC(C)C)[C@H](CC(C)C)CN1CC2 | 33 | 5.33 | 2.93
CC[C@]1(O)C[C@@H]2c3cc(OC)c(OC)cc3CCN2C[C@H]1CC(C)C | 42 | 3.24 | 2
